Test results as given in ChEMBL document CHEMBL1124464, “Peripherally acting enkephalin analogues. 2. Polar tri- and tetrapeptides” (1989).

Key:
Assay type in all cases: functional
Mus musculus [1] = test: Antinociceptive activity of subcutaneously administered compound in acetic acid (AA) induced writhing mice; details: sc
Procedure, shortened: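 Male TFW mice, groups of five to six, given drug subcutaneously (10 mL kg-1), then ip acetic acid 0.6% at 25 mL kg-1. Writhes counted for 5 min beginning 15 min after acetic acid. ED50 = dose reducing writhes 50% versus vehicle, by linear regression.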

Mus musculus [2] = test: Antinociceptive activity of subcutaneously administered compound in phenyl-p-benzoquinone induced writhing mice; details: Mus musculus, sc; read-out: ED50
Procedure, shortened: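 Groups of five to six female CD1 mice given drug subcutaneously (10 mL kg-1) 30 min before ip phenyl-p-benzoquinone 2.5 mg kg-1. Writhes (abdominal constrictions/hind-limb extensions) counted over 2.5 min from 10 min post-PBQ. ED50, the dose giving 50% fewer writhes than vehicle, from linear regression.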

Mus musculus [3] = test: Antinociceptive activity of perorally administered compound (20 mg) in phenyl-p-benzoquinone induced writhing mice
Procedure, shortened: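 Female CD1 mice (Charles River), groups of five to six, dosed orally by blunt intragastric needle (10 mL kg-1) 30 min before ip PBQ at 2.5 mg kg-1. Abdominal constrictions/hind-limb extensions were counted over 2.5 min starting 10 min after PBQ. ED50 is the dose halving writhes versus vehicle, estimated by linear regression.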

Mus musculus [4] = species on record: Mus musculus; test: Dose ratio in the presence and absence of the peripheral opioid antagonist in N-methyl-nalorphine in AA writhing mice
Procedure, shortened: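 Acetic acid (0.6%, ip) writhing in male TFW mice; N-methylnalorphine 11.5 mg kg-1 ip 20 min before subcutaneous agonist. Writhes counted 5 min from 15 min post-irritant. Dose ratio taken as the shift between parallel regression lines with and without antagonist.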

Mus musculus [5] = test: Antinociceptive activity in the hot plate test (central activity) in rodents, when compound administered subcutaneously at 50 mg
Procedure, shortened: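 Male CFLP mice (Hacking and Churchill), groups of five to six, dosed sc at 10 mL kg-1 and placed on a copper surface held at 55 °C. Signs of discomfort (paw licking/shaking, jumping) were scored, with a 30-s cut-off. ED50 is the dose doubling response latency versus vehicle, estimated by parallel-line probit analysis.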

Cavia porcellus = species on record: Cavia porcellus; test: Inhibition of electrically induced contractions on the guinea pig ileum; details: read-out: ED50 (the source's name)
Procedure, shortened: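 Guinea pig ileum contractions evoked by coaxial stimulation at 0.1 Hz, 0.5-ms pulses, supramaximal voltage, recorded isometrically; dose-response curves built with 15-min washout between doses.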

Mus musculus [6] = test: Antinociceptive activity in the hot plate test (central activity) in rodents, when compound administered subcutaneously; details: sc
Procedure, shortened: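 Male CFLP mice, groups of five to six, placed on a copper surface held at 55 °C; latency to paw licking/shaking or jumping recorded, 30-s cut-off. Drug given subcutaneously at 10 mL kg-1. ED50 = dose doubling response latency versus vehicle, by parallel-line probit analysis.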

Mus musculus [7] = test: Antinociceptive activity of perorally administered compound in phenyl-p-benzoquinone induced writhing mice; details: po
Procedure, shortened: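 Female CD1 mice, groups of five to six, dosed orally by blunt intragastric needle (10 mL kg-1) 30 min before ip phenyl-p-benzoquinone 2.5 mg kg-1. Abdominal constrictions/hind-limb extensions counted over 2.5 min starting 10 min after PBQ. ED50 = dose halving writhes versus vehicle, by linear regression.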

Row | SMILES | ED50 (Mus musculus [1]) | ED50 (Mus musculus [2]) | Inhibition (Mus musculus [3]) | Ratio (Mus musculus [4]) | Inhibition (Mus musculus [5]) | EC50 (Cavia porcellus) | ED50 (Mus musculus [6]) | ED50 (Mus musculus [7])
1 | CC(=O)O.CCN(CCc1ccc(Cl)c(Cl)c1)C(=O)CNC(=O)[C@@H](CCCN=C(N)N)NC(=O)[C@H](Cc1ccc(O)cc1)N=C(N)N | 0.62 mg/kg | 0.2 mg/kg | 14% | 1 | 0% | < 100 nM | – | –
2 | CC(=O)O.CCN(CCc1ccco1)C(=O)CNC(=O)[C@@H](CCCN=C(N)N)NC(=O)[C@H](Cc1ccc(O)cc1)N=C(N)N | – | 0.32 mg/kg | 10% | – | – | 10.9 nM | – | –
3 | CC(=O)O.CCN(CCc1cccs1)C(=O)CNC(=O)[C@@H](CCCN=C(N)N)NC(=O)[C@H](Cc1ccc(O)cc1)N=C(N)N | – | 0.44 mg/kg | 15% | – | – | 9.3 nM | 22.9 mg/kg | –
4 | CC(=O)O.CCN(CCc1ccc(F)cc1)C(=O)CNC(=O)[C@@H](CCCN=C(N)N)NC(=O)[C@H](Cc1ccc(O)cc1)N=C(N)N | 0.02 mg/kg | 0.08 mg/kg | – | 2.4 | – | 6.8 nM | 20 mg/kg | 5.3 mg/kg
5 | CC(=O)O.CCN(Cc1ccc(-c2ccccc2)cc1)C(=O)CNC(=O)[C@@H](CCCN=C(N)N)NC(=O)[C@H](Cc1ccc(O)cc1)N=C(N)N | – | 2.3 mg/kg | 0% | – | – | 324 nM | – | –
6 | CC(=O)O.CCN(Cc1ccccc1F)C(=O)CNC(=O)[C@@H](CCCN=C(N)N)NC(=O)[C@H](Cc1ccc(O)cc1)N=C(N)N | 0.81 mg/kg | 0.43 mg/kg | 16% | 7.8 | – | 20.6 nM | 14.6 mg/kg | –
7 | CC(=O)O.CCN(CCc1cccc2ccccc12)C(=O)CNC(=O)[C@@H](CCCN=C(N)N)NC(=O)[C@H](Cc1ccc(O)cc1)N=C(N)N | – | 1.4 mg/kg | 0% | – | 0% | 30 nM | – | –
8 | NC(N)=NCCC[C@@H](NC(=O)[C@@H](N)Cc1ccc(O)cc1)C(=O)NCCSCCc1ccc([N+](=O)[O-])cc1 | – | – | – | – | – | 42000 nM | – | –
9 | CCN(CCc1ccccn1)C(=O)CNC(=O)[C@@H](CCCN=C(N)N)NC(=O)[C@@H](N)Cc1ccc(O)cc1 | – | – | – | – | – | 510 nM | – | –
10 | CC(=O)O.CCN(CCc1ccc(C#N)cc1)C(=O)CNC(=O)[C@@H](CCCN=C(N)N)NC(=O)[C@@H](N)Cc1ccc(O)cc1 | 2.2 mg/kg | – | – | 1.4 | – | 1800 nM | – | –
11 | CC(=O)O.CCN(C(=O)CNC(=O)[C@@H](CCCN=C(N)N)NC(=O)[C@@H](N)Cc1ccc(O)cc1)[C@@H](Cc1cccc(F)c1)C(N)=O | 0.04 mg/kg | 0.08 mg/kg | – | 2.2 | – | 25 nM | 1.7 mg/kg | –
12 | CC(=O)O.CN(C(=O)CNC(=O)[C@@H](CCCN=C(N)N)NC(=O)[C@@H](N)Cc1ccc(O)cc1)[C@@H](Cc1ccc([N+](=O)[O-])cc1)C(N)=O | 0.25 mg/kg | – | – | 2.5 | – | 36.5 nM | – | –
13 | CC(=O)O.CCN(C(=O)CNC(=O)[C@@H](CCCN=C(N)N)NC(=O)[C@@H](N)Cc1ccc(O)cc1)[C@@H](Cc1ccc(Cl)cc1)C(N)=O | 0.03 mg/kg | – | – | 1.3 | – | 0.64 nM | – | –
14 | CC(=O)O.CCN(C(=O)CNC(=O)[C@@H](CCCN=C(N)N)NC(=O)[C@@H](N)Cc1ccc(O)cc1)[C@@H](Cc1ccccc1F)C(N)=O | 0.0009 mg/kg | 0.15 mg/kg | – | 3.9 | – | 0.39 nM | 1.95 mg/kg | 5.9 mg/kg
15 | CC(=O)O.CCN(C(=O)CNC(=O)[C@@H](CCCN=C(N)N)NC(=O)[C@@H](N)Cc1ccc(O)cc1)[C@@H](Cc1ccc(F)cc1)C(N)=O | 0.0006 mg/kg | 0.13 mg/kg | – | 2.3 | – | 2.2 nM | 1.6 mg/kg | 7.9 mg/kg
16 | CC(=O)O.CCN(C(=O)CNC(=O)[C@@H](CCSC)NC(=O)[C@@H](N)Cc1ccc(O)cc1)[C@@H](Cc1ccc([N+](=O)[O-])cc1)C(N)=O | 0.0015 mg/kg | – | – | 0.8 | – | 1.2 nM | – | –
17 | CC(=O)O.CCN(C(=O)CNC(=O)[C@@H](CCCN=C(N)N)NC(=O)[C@@H](N)Cc1ccc(O)cc1)[C@@H](Cc1ccc(Cl)c(Cl)c1)C(N)=O | 0.008 mg/kg | 1.79 mg/kg | – | 9.7 | – | 0.79 nM | 38.2 mg/kg | 29.2 mg/kg

Row | SMILES | ED50 (Mus musculus [1]) | ED50 (Mus musculus [2]) | Inhibition (Mus musculus [3]) | Ratio (Mus musculus [4]) | Inhibition (Mus musculus [5]) | EC50 (Cavia porcellus) | ED50 (Mus musculus [6]) | ED50 (Mus musculus [7])
18 | CC(=O)O.CCN(C(=O)CNC(=O)[C@@H](CCCN=C(N)N)NC(=O)[C@@H](N)Cc1ccc(O)cc1)[C@@H](Cc1ccc(C(F)(F)F)cc1)C(N)=O | 0.13 mg/kg | – | – | 2.9 | – | 6.25 nM | 16.9 mg/kg | –
19 | CC(=O)O.CCN(C(=O)CNC(=O)[C@@H](CCCN=C(N)N)NC(=O)[C@@H](N)Cc1ccc(O)cc1)[C@@H](Cc1ccc([N+](=O)[O-])cc1)C(N)=O | 0.05 mg/kg | 0.06 mg/kg | – | 3.4 | – | 5.2 nM | 0.54 mg/kg | 13.9 mg/kg
20 | CC(=O)O.CCN(C(=O)CNC(=O)[C@@H](CCCN=C(N)N)NC(=O)[C@H](Cc1ccc(O)cc1)N=C(N)N)[C@@H](Cc1ccc([N+](=O)[O-])cc1)C(N)=O | 0.009 mg/kg | 0.005 mg/kg | – | 5.1 | – | 3.9 nM | 0.34 mg/kg | 1.9 mg/kg
21 | CC(=O)O.CCN(C(=O)CNC(=O)[C@@H](CCCN=C(N)N)NC(=O)[C@H](Cc1ccc(O)cc1)N=C(N)N)[C@@H](Cc1ccc(F)cc1)C(N)=O | 0.002 mg/kg | 0.04 mg/kg | – | 6.5 | – | 0.09 nM | 0.9 mg/kg | 25.6 mg/kg
22 | CC(=O)O.CCN(CCc1ccc([N+](=O)[O-])s1)C(=O)CNC(=O)[C@@H](CCCN=C(N)N)NC(=O)[C@@H](N)Cc1ccc(O)cc1 | 1.7 mg/kg | – | – | 6.2 | – | 217 nM | – | –
23 | CC(=O)O.CCN(CCc1ccc(F)cc1)C(=O)CNC(=O)[C@@H](CCCN=C(N)N)NC(=O)[C@@H](N)Cc1ccc(O)cc1 | 0.14 mg/kg | 1.6 mg/kg | – | 4.5 | – | 20.5 nM | 12.3 mg/kg | 30.8 mg/kg
24 | CC(=O)O.CCN(Cc1ccccc1F)C(=O)CNC(=O)[C@@H](CCCN=C(N)N)NC(=O)[C@@H](N)Cc1ccc(O)cc1 | 1.1 mg/kg | 31.1 mg/kg | – | 8 | 0% | 325 nM | – | –
25 | CCN(CCc1sccc1[N+](=O)[O-])C(=O)CNC(=O)[C@@H](CCCN=C(N)N)NC(=O)[C@@H](N)Cc1ccc(O)cc1 | – | – | – | – | – | 146 nM | – | –
26 | CC(=O)O.CCN(CCc1cccc2ccccc12)C(=O)CNC(=O)[C@@H](CCCN=C(N)N)NC(=O)[C@@H](N)Cc1ccc(O)cc1 | – | 1.4 mg/kg | 31% | – | 0% | 75.9 nM | – | –
27 | CC(=O)O.CCN(CCc1ccc([N+](=O)[O-])cc1)C(=O)CNC(=O)[C@@H](CCSC)NC(=O)[C@@H](N)Cc1ccc(O)cc1 | 0.87 mg/kg | – | – | 1.1 | – | 41 nM | – | –
28 | CCN(Cc1c(F)c(F)c(F)c(F)c1F)C(=O)CNC(=O)[C@@H](CCCN=C(N)N)NC(=O)[C@@H](N)Cc1ccc(O)cc1 | – | – | – | – | – | 820 nM | – | –
29 | CC(=O)O.CCN(CCc1ccccc1[N+](=O)[O-])C(=O)CNC(=O)[C@@H](CCCN=C(N)N)NC(=O)[C@H](Cc1ccc(O)cc1)N=C(N)N | 0.03 mg/kg | 1.1 mg/kg | – | 8.6 | – | 1.2 nM | 52.9 mg/kg | 76.1 mg/kg
30 | CC(=O)O.CCN(CCc1ccc([N+](=O)[O-])cc1)C(=O)CNC(=O)[C@@H](CCCN=C(N)N)NC(=O)[C@H](Cc1ccc(O)cc1)N=C(N)N | 0.15 mg/kg | 0.24 mg/kg | – | 9.6 | – | 30.4 nM | 19.2 mg/kg | 10 mg/kg
31 | CC(=O)O.CCN(Cc1ccccc1[N+](=O)[O-])C(=O)CNC(=O)[C@@H](CCCN=C(N)N)NC(=O)[C@H](Cc1ccc(O)cc1)N=C(N)N | 1.1 mg/kg | 4 mg/kg | 14% | 11 | 0% | 244 nM | – | –
32 | CC(=O)O.CCN(Cc1ccc([N+](=O)[O-])cc1)C(=O)CNC(=O)[C@@H](CCCN=C(N)N)NC(=O)[C@H](Cc1ccc(O)cc1)N=C(N)N | 0.9 mg/kg | 7.8 mg/kg | – | 4.6 | – | 470 nM | – | –
33 | CC(=O)O.CCN(CCc1ccc([N+](=O)[O-])s1)C(=O)CNC(=O)[C@@H](CCCN=C(N)N)NC(=O)[C@H](Cc1ccc(O)cc1)N=C(N)N | – | 2 mg/kg | 7% | – | – | 25.2 nM | – | –
